Measurements of several laboratories.
Lines come from different studies, so protocols differ.
Target: Receptor tyrosine-protein kinase erbB-2 (ERBB2, Homo sapiens, UniProt P04626)

Structure (SMILES)	assay	conditions	endpoint	result
N#Cc1ccc(NC(=O)Nc2ccccc2)cc1	cell-free assay, competition with immobilised ligand	25 µM	remaining binding	100%
CCCCC(=O)Nc1ccc(-c2ccc3ncn(CCC)c(=O)c3c2)cn1	binding, competition with immobilised ligand	0.5 µM	remaining binding	97%
C1=C/COCc2cc(ccc2OCCN2CCCC2)Nc2nccc(n2)-c2cccc(c2)COC/1	binding	0.1 µM	remaining binding	100%
CO[C@@H]1[C@H](N(C)C(=O)c2ccccc2)C[C@H]2O[C@]1(C)n1c3ccccc3c3c4c(c5c6ccccc6n2c5c31)C(=O)NC4	enzyme activity, inhibitor	1 µM	inhibition	0%
COc1ccc2oc(-c3ccc4nc(N)oc4c3)c/c(=N\c3ccccc3NC(=O)CCN)c2c1	binding	1 µM	remaining binding	104%
Cc1ccc(NC(=O)c2ccnc(C(F)(F)F)c2)cc1-c1cc(OCCO)nc(N2CCOCC2)c1	binding, competition with immobilised ligand	1 µM	remaining binding	72%
COc1c(Cl)cccc1Nc1c(-c2ccncc2OC[C@@H]2COCCO2)[nH]c2c1C(=O)NCC2	enzyme activity, inhibitor, radiometric	1 µM	inhibition	> 80%
C=CC(=O)N1CCC[C@@H](n2nc(-c3ccc(Oc4ccccc4)cc3)c3c(N)ncnc32)C1	enzyme activity, inhibitor	1 µM	inhibition	100%
C[C@H]1CC[C@H](n2c3cnccc3c3cnc(Nc4ccc5c(n4)CCN(C(=O)CO)C5)nc32)CC1	binding, competition with immobilised ligand	1 µM	remaining binding	100%
C#Cc1cnc(Nc2ccnc(CO)c2)nc1Nc1ccccc1S(C)(=O)=NC#N (stereo not shown)	cell-free assay	1 µM	remaining signal	86%
